Type in all cases: functional
Assay [1] relates to Pseudomonas aeruginosa. Nature of the assay: Antibacterial activity against Pseudomonas aeruginosa ATCC 27853 after 24 hrs by microbroth dilution method. As to conditions: ATCC 27853, 24 h. In a few lines:
(§1)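 Tested by CLSI-standard broth microdilution against a panel of eleven bacterial strains, Gram-positive and Gram-negative, including MRSA.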
For orientation: Broth dilution looks for growth in wells or tubes with falling amounts of substance.

The subject of assay [2] is Staphylococcus aureus. Put plainly: Antibacterial activity against methicillin resistant Staphylococcus aureus after 24 hrs by microbroth dilution method. In a few lines:
as §1

Assay [3] has as its system Staphylococcus aureus. Nature of the assay: Antibacterial activity against Staphylococcus aureus ATCC 25923 after 24 hrs by microbroth dilution method. To be noted: ATCC 25923, 24 h. The essentials:
as §1

The subject of assay [4] is Klebsiella pneumoniae. Put plainly: Antibacterial activity against Klebsiella pneumoniae after 24 hrs by microbroth dilution method. In a few lines: as §1
For assay [5], the system named is Enterococcus faecalis. Nature of the assay: Antibacterial activity against Enterococcus faecalis after 24 hrs by microbroth dilution method. The essentials:
as §1

In assay [6] the test system is Pseudomonas aeruginosa. Nature of the assay: Antibacterial activity against Pseudomonas aeruginosa after 24 hrs by microbroth dilution method. In a few lines: as §1
Assay [7] has as its system Aspergillus fumigatus. Nature of the assay: Potency index, ratio of fluconazole MIC to compound MIC for antifungal activity against Aspergillus fumigatus.
In assay [8] the test system is Escherichia coli. Put plainly: Antibacterial activity against Escherichia coli after 24 hrs by microbroth dilution method. The essentials: as §1
The subject of assay [9] is Acinetobacter baumannii. Nature of the assay: Antibacterial activity against Acinetobacter baumannii after 24 hrs by microbroth dilution method. In a few lines: as §1
Assay [10] has as its system Staphylococcus aureus. Nature of the assay: Antibacterial activity against Staphylococcus aureus after 24 hrs by microbroth dilution method. The essentials: as §1
Assay [11] concerns Staphylococcus aureus. Nature of the assay: Antibacterial activity against Staphylococcus aureus ATCC 29213 after 24 hrs by microbroth dilution method. As to conditions: ATCC 29213, 24 h. In a few lines: as §1
Assay [12] deals with Aspergillus fumigatus. Put plainly: Antifungal activity against Aspergillus fumigatus after 24 hrs by microbroth dilution method.
In assay [13] the test system is Escherichia coli. Put plainly: Antibacterial activity against Escherichia coli ATCC 25922 after 24 hrs by microbroth dilution method. To be noted: ATCC 25922, 24 h. The essentials: as §1

Molecules are shown by their SMILES. In brackets after ≈: the same amount, converted by molar mass. Bounds are passed on as bounds.

In general, MIC refers to the lowest concentration found to suppress growth. Read a low MIC as greater potency. Take `CCOP(=O)(OCC)C(Nc1ncccn1)c1ccc(OC)cc1` (stereo not given): the MIC in [1] is 4 µg/mL (≈ 11.4 µM); in assay [2], 256 µg/mL (≈ 729 µM); in assay [3] it was 64 µg/mL (≈ 182 µM); in assay [4], 256 µg/mL (≈ 729 µM); in assay [5], 64 µg/mL (≈ 182 µM); in [6] it was 128 µg/mL (≈ 364 µM). The MIC is 256 µg/mL (≈ 729 µM) in assay [8]; 128 µg/mL (≈ 364 µM) in assay [9]; 256 µg/mL (≈ 729 µM) in [10]; 256 µg/mL (≈ 729 µM) in [11]; above 16 µg/mL in [12]; 256 µg/mL (≈ 729 µM) in assay [13]. In addition, in [7], the Ratio amounted to 16.

On to `CCOP(=O)(OCC)C(Nc1ncccn1)c1ccccc1Cl` (stereo not given), for which the minimum inhibitory concentration (MIC) in assay [1] was determined as 128 µg/mL (≈ 360 µM); in assay [2] it was 8 µg/mL (≈ 22.5 µM); in assay [3] it was 128 µg/mL (≈ 360 µM); in assay [4], 32 µg/mL (≈ 89.9 µM); in [5] it was 128 µg/mL (≈ 360 µM); in assay [6], 128 µg/mL (≈ 360 µM). In addition, the MIC is 256 µg/mL (≈ 720 µM) in assay [8]; 128 µg/mL (≈ 360 µM) in assay [9]; 128 µg/mL (≈ 360 µM) in assay [10]; 128 µg/mL (≈ 360 µM) in [11]; above 16 µg/mL in assay [12]; 64 µg/mL (≈ 180 µM) in [13]. Besides, the Ratio in assay [7] is 16.

For the molecule `CCOP(=O)(OCC)C(Nc1ncccn1)c1cn(CC)c2ccccc12` (stereo not given), the minimal inhibitory concentration (MIC) in [1] worked out at 128 µg/mL (≈ 330 µM); in assay [2], 4 µg/mL (≈ 10.3 µM); in [3], 64 µg/mL (≈ 165 µM); in assay [4] it was 64 µg/mL (≈ 165 µM); in assay [5], 128 µg/mL (≈ 330 µM); in [6], 256 µg/mL (≈ 659 µM). The MIC is 256 µg/mL (≈ 659 µM) in assay [8]; 64 µg/mL (≈ 165 µM) in assay [9]; 64 µg/mL (≈ 165 µM) in [10]; 256 µg/mL (≈ 659 µM) in assay [11]; above 16 µg/mL in assay [12]; 256 µg/mL (≈ 659 µM) in assay [13]. In addition, the Ratio in [7] is 16.

In the case of `Cc1ccc(C(Nc2ncccn2)P(=O)(O)O)cc1` (stereo not given), the minimal inhibitory concentration (MIC) turned out to be 256 µg/mL (≈ 917 µM) in assay [1]; 256 µg/mL (≈ 917 µM) in assay [2]; 128 µg/mL (≈ 458 µM) in assay [3]; 128 µg/mL (≈ 458 µM) in [4]; 256 µg/mL (≈ 917 µM) in [5]; 128 µg/mL (≈ 458 µM) in assay [6]. Besides, the MIC in assay [8] was 128 µg/mL (≈ 458 µM); in assay [9], 256 µg/mL (≈ 917 µM); in assay [10], 256 µg/mL (≈ 917 µM); in [11], 256 µg/mL (≈ 917 µM); in [12], above 16 µg/mL; in assay [13], 256 µg/mL (≈ 917 µM). In [7], the Ratio is on record as 16.

For the molecule `CCOP(=O)(OCC)C(Nc1ncccn1)c1ccc(F)cc1` (stereo not given), the MIC in assay [1] is 64 µg/mL (≈ 189 µM); in assay [2] it was 256 µg/mL (≈ 754 µM); in [3] it was 64 µg/mL (≈ 189 µM); in assay [4], 128 µg/mL (≈ 377 µM); in assay [5], 64 µg/mL (≈ 189 µM); in assay [6], 128 µg/mL (≈ 377 µM). Besides, the MIC in [8] is 256 µg/mL (≈ 754 µM); in assay [9], 128 µg/mL (≈ 377 µM); in [10] it was 256 µg/mL (≈ 754 µM); in assay [11] it was 256 µg/mL (≈ 754 µM); in assay [12], above 16 µg/mL; in [13], 256 µg/mL (≈ 754 µM). In addition, the Ratio in assay [7] came to 16.

As for `O=P(O)(O)C(Nc1ncccn1)c1ccc(F)cc1` (stereo not given), the MIC in [1] turned out to be 128 µg/mL (≈ 452 µM); in assay [2], 128 µg/mL (≈ 452 µM); in assay [3], 128 µg/mL (≈ 452 µM); in assay [4] it was 256 µg/mL (≈ 904 µM); in assay [5] it was 256 µg/mL (≈ 904 µM); in [6], 256 µg/mL (≈ 904 µM). In addition, the MIC in assay [8] was 256 µg/mL (≈ 904 µM); in assay [9], 256 µg/mL (≈ 904 µM); in assay [10], 256 µg/mL (≈ 904 µM); in assay [11], 256 µg/mL (≈ 904 µM); in [12], above 16 µg/mL; in assay [13], 128 µg/mL (≈ 452 µM). The Ratio in assay [7] came to 16.

Regarding `CCn1cc(C(=O)O)c(=O)c2cc(F)c(N3CCNCC3)cc21` [NORFLOXACIN], the MIC came out at 0.5 µg/mL (≈ 1.57 µM) in [1]; 8 µg/mL (≈ 25.1 µM) in assay [2]; 1 µg/mL (≈ 3.13 µM) in [3]; 4 µg/mL (≈ 12.5 µM) in assay [4]; 4 µg/mL (≈ 12.5 µM) in assay [5]; 2 µg/mL (≈ 6.26 µM) in [6]. For the same molecule, the MIC in [8] turned out to be 16 µg/mL (≈ 50.1 µM); in assay [9], 8 µg/mL (≈ 25.1 µM); in assay [10] it was 0.5 µg/mL (≈ 1.57 µM); in [11], 2 µg/mL (≈ 6.26 µM); in assay [13], 8 µg/mL (≈ 25.1 µM).

Regarding `OC(Cn1cncn1)(Cn1cncn1)c1ccc(F)cc1F` [FLUCONAZOLE], in assay [12], the MIC was above 16 µg/mL.
